Reference: ChEMBL document CHEMBL1129445 (J Med Chem, 1996)

Tests used:
[1] = system: Mus musculus; test: Tested for the inhibition of murine PFC response at 50 mg/kg dose; format: functional
[2] = organism: Homo sapiens; test: Inhibition of human Lymphocyte proliferation. The IC50 values were determined by interpolation using cubic spline determination.; format: functional
Method in brief: (§1)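 Human PBMC are isolated on Ficoll from heparinized blood and plated at 2 × 10^5 cells/well in RPMI-1640 with 5% FCS. Cells are stimulated with PHA (10 μg/mL final) and given compound at time 0, at 4-6 concentrations between 0.001 and 20 μM (tested to 10 μM). Cultures run in quadruplicate for 72 h at 37 °C, 7% CO2, with [3H]thymidine (0.5 μCi/well) for the last 6 h. IC50 by cubic-spline interpolation of the means.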

[3] = organism: Mus musculus; test: Effective dose was measured in mice as concentration required to inhibit 50% inhibition of Murine PFC response; format: functional
Method in brief: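 Jerne plaque assay in female C3H or CD-1 mice immunized ip with SRBC on day 0, with oral daily dosing over the next 4 days. Splenic PFC per 10^6 WBC counted on day 4. ED50 read graphically from the dose-inhibition data.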

[4] = system: Mus musculus; test: Tested for the inhibition of murine PFC response at 12.5 mg/kg dose; format: functional
[5] = system: Mus musculus; test: Tested for the inhibition of murine PFC response at 6.25 mg/kg dose; format: functional
[6] = system: Mus musculus; test: Tested for the inhibition of murine PFC response at 25 mg/kg dose; format: functional
[7] = biological target: T1, Inosine-5'-monophosphate dehydrogenase 2 (Homo sapiens, UniProt P12268); test: Inhibition of human recombinant type II Inosine Monophosphate Dehydrogenase at 100 uM
Method in brief: (§2)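 Reactions are run either at pH 7.4 (0.1 M K phosphate, 0.5 M KCl, 3 mM EDTA, 10 μg/mL BSA) or at pH 8.0 (0.1 M Tris-HCl, 0.1 M KCl, 3 mM EDTA, 100 μg/mL BSA). DMSO ≤10%, compounds tested up to 100 μM. IC50 from fit of fractional activity = V0/[(I/IC50)^n + 1].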

[8] = organism: Homo sapiens; test: Inhibition of human Lymphocyte proliferation. The IC50 values were determined by interpolation using the cubic spline determination at 10 uM; format: functional; method in brief: as §1
[9] = biological target: T1, Inosine-5'-monophosphate dehydrogenase 2; test: Inhibition of human recombinant type II Inosine Monophosphate Dehydrogenase. at pH 8.0
Method in brief: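 Recombinant human type II IMPDH (12.5-25 pmol) in 0.1 M Tris-HCl pH 8.0, 0.1 M KCl, 3 mM EDTA, 100 μg/mL BSA. […] IC50 fitted with a Hill equation, fractional activity = V0/[(I/IC50)^n + 1].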

[10] = biological target: T1, Inosine-5'-monophosphate dehydrogenase 2; test: Inhibition of human recombinant inosine monophosphate dehydrogenase type II.; method in brief: as §2
[11] = system: Mus musculus; test: Tested for the inhibition of murine PFC response at 100 mg/kg dose; format: functional
[12] = biological target: T1, Inosine-5'-monophosphate dehydrogenase 2; test: Compound was tested for inhibition of human recombinant type II Inosine Monophosphate Dehydrogenase. (tested to 100 and 10 uM conc); method in brief: as §2
[13] = organism: Mus musculus; test: Compound was tested for its % Inhibition of Murine PFC response in Mice; format: functional
[14] = organism: Homo sapiens; test: Compound was tested for inhibition of human Lymphocyte proliferation. The IC50 values were determined by interpolation using the cubic spline determination at 10 uM; format: functional; method in brief: as §1

| SMILES | IC50 [10] | IC50 [2] | also measured |
| --- | --- | --- | --- |
| COc1c(C)c2c(c(O)c1C/C=C(\C)CCC(=O)O)C(=O)OC2 [MYCOPHENOLIC ACID] | – | 58 nM | inhibition in vivo at 50 mg/kg [1]: 81%; ED50 [3]: 33 mg/kg; inhibition in vivo at 12.5 mg/kg [4]: 20%; inhibition in vivo at 6.25 mg/kg [5]: 16%; inhibition in vivo at 25 mg/kg [6]: 36% |
| COc1c(C)c(C)c(Br)c(Cl)c1C/C=C(\C)CCC(=O)O | – | – | IC50 [7]: 1.04 µM; IC50 [8]: > 10 µM |
| COc1c(C#N)c2c(c(O)c1C/C=C(\C)CCC(=O)O)C(=O)OC2 | – | > 10000 nM | IC50 [9]: > 100000 nM |
| C/C(=C\Cc1c(N)cc(C)c(C)c1C)CCC(=O)O | 90800 nM | – | – |
| COc1c(C)c(C)c(F)c(F)c1C/C=C(\C)CCC(=O)O | – | – | IC50 [7]: 1.38 µM; IC50 [8]: > 10 µM |
| COc1c(C)c2c(c(O)c1C/C=C(\C)CCC(=O)O)C(=O)SC2 | 121 nM | 1700 nM | – |
| COc1c(C/C=C(\C)CCC(=O)O)cc(O)c(C)c1C | – | – | IC50 [7]: > 100 µM |
| C/C(=C\Cc1c(O)c2c(c(C)c1C1CC1)COC2=O)CCC(=O)O | 50.7 nM | 340 nM | – |
| COc1c(Br)c2c(c(O)c1C/C=C(\C)CCC(=O)O)C(=O)OC2 | – | 4000 nM | IC50 [9]: 975 nM |
| COc1c(C)c(C)c(C#N)c(Cl)c1C/C=C(\C)CCC(=O)O | – | – | IC50 [7]: 0.681 µM; IC50 [8]: > 10 µM |
| COc1c(C)c2c(c(O)c1C/C=C(\C)CCC(=O)O)C(=O)OCC2 | – | 8600 nM | IC50 [9]: 644 nM |
| COc1c(C/C=C(\C)CCC(=O)O)cc(SC)c(C)c1C | – | – | IC50 [7]: 52.3 µM; IC50 [8]: > 10 µM |
| COc1c(C)c(C)cc(Cl)c1C/C=C(\C)CCC(=O)O | – | – | IC50 [7]: 18.8 µM; IC50 [8]: > 10 µM |
| COc1c(C)c(C)c(Br)c(O)c1C/C=C(\C)CCC(=O)O | 36.7 nM | 280 nM | inhibition in vivo at 100 mg/kg [11]: 5% |
| C/C(=C\Cc1c(O)c2c(c(C)c1-c1ccccc1)COC2=O)CCC(=O)O | 130 nM | 2800 nM | – |
| C/C(=C\Cc1c(O)cc(C)c(C)c1C)CCC(=O)O | – | – | IC50 [12]: > 100 µM |
| C/C(=C\Cc1c(O)c2c(c(C)c1C#N)COC2=O)CCC(=O)O | 15500 nM | > 10000 nM | – |
| COc1c(C/C=C(\C)CCC(=O)O)c(O)c2c(c1OC)COC2=O | – | 130 nM | Inhibition [13]: 49%; IC50 [9]: 126 nM |
| COc1c(C/C=C(\C)CCC(=O)O)cc(S(C)=O)c(C)c1C (centres undefined) | – | – | IC50 [7]: > 100 µM; IC50 [8]: > 10 µM |
| COc1c(C/C=C(\C)CCC(=O)O)cc([N+](=O)[O-])c(C)c1C | 1220 nM | 9500 nM | – |
| C/C(=C\Cc1c(O)c(C)c2c(c1O)C(=O)OC2)CCC(=O)O | 87.7 nM | > 10000 nM | – |
| COc1c(C)c(C)c([N+](=O)[O-])c(N)c1C/C=C(\C)CCC(=O)O | 465 nM | 2800 nM | – |
| COc1c(C)c(C)c(/C=N/O)c(O)c1C/C=C(\C)CCC(=O)O | – | – | IC50 [7]: 11.9 µM; IC50 [14]: > 10 µM |
| COc1c(C)c(C)c([N+](=O)[O-])c(Cl)c1C/C=C(\C)CCC(=O)O | – | – | IC50 [7]: 1.8 µM; IC50 [8]: > 10 µM |

Now from value to compound, other results behind:

| IC50 [10] | SMILES | IC50 [2] | also measured |
| --- | --- | --- | --- |
| 184 nM | COc1c(C)c(C)c([N+](=O)[O-])c(O)c1C/C=C(\C)CCC(=O)O | – | – |
| 620 nM | C/C(=C\Cc1c(C)c(C)c(C)c(Br)c1O)CCC(=O)O | 1650 nM | – |
| 11900 nM | COc1c(C)c(C)c(OC)c(C/C=C(\C)CCC(=O)O)c1O | – | – |
| 462 nM | COc1c(C)c(C)c(Br)c(N)c1C/C=C(\C)CCC(=O)O | 4100 nM | inhibition in vivo at 100 mg/kg [11]: 30% |
| 763 nM | C/C(=C\Cc1c(C)c(C)c(C)c(Br)c1N)CCC(=O)O | – | – |
| 1080 nM | COc1c(C)c(C)c(F)c(O)c1C/C=C(\C)CCC(=O)O | 4100 nM | – |
| 231 nM | C/C(=C\Cc1c(O)c2c(c(C)c1C(N)=O)COC2=O)CCC(=O)O | > 10000 nM | – |
| 1600 nM | COc1c(C/C=C(\C)CCC(=O)O)cc(C#N)c(C)c1C | – | – |
